Tests used:
HEK-293T = experiment: Incucyte cell viability with HEK293T; format: toxicity, cell-based; settings: human, 10 µM, compound concentration 10 uM; also: filed as whole numbers so only -1 and 0 and 1 occur
U2OS = experiment: Multiplex assay against U2OS; format: toxicity, cell-based; settings: human
In short: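 At seeding, live cells were stained with Hoechst33342, BioTracker Green Microtubule Cytoskeleton Dye, MitoTracker Red and Annexin V Alexa Fluor 680. After compound addition they were imaged on a CQ1 microscope at 37°C and 5% CO2, and CellPathfinder machine-learning gating sorted them into Hoechst high-intensity objects or normal cells, with normal cells further split into healthy, pyknosed or fragmented nuclei and pyknosed cells into mitotic or apoptotic. Tubulin, mitochondrial-mass and membrane-permeability phenotypes are given as per cents of cells with healthy nuclei.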

[1] = 12 h, 1 µM, compound concentration 1 uM, replicate 1
[2] = 12 h, 1 µM, compound concentration 1 uM, replicate 2
[3] = 12 h, 10 µM, compound concentration 10 uM, replicate 1
[4] = 12 h, 10 µM, compound concentration 10 uM, replicate 2
[5] = 24 h, 1 µM, compound concentration 1 uM, replicate 1
[6] = 24 h, 1 µM, compound concentration 1 uM, replicate 2
[7] = 24 h, 10 µM, compound concentration 10 uM, replicate 1
[8] = 24 h, 10 µM, compound concentration 10 uM, replicate 2
[9] = 48 h, 1 µM, compound concentration 1 uM, replicate 1
[10] = 48 h, 1 µM, compound concentration 1 uM, replicate 2
[11] = 48 h, 10 µM, compound concentration 10 uM, replicate 1
[12] = 48 h, 10 µM, compound concentration 10 uM, replicate 2

CCC(=O)O[C@]1(C(=O)SCF)[C@H](C)C[C@H]2[C@@H]3C[C@H](F)C4=CC(=O)C=C[C@]4(C)[C@@]3(F)[C@@H](O)C[C@@]21C [FLUTICASONE PROPIONATE]
Growth Rate (HEK-293T; 0 h, replicate number 1, timepoint 0 hours): 1 | Growth Rate (HEK-293T; 0 h, replicate number 2, timepoint 0 hours): 0 | Growth Rate (HEK-293T; 6 h, replicate number 1, timepoint 6 hours): 0 | Growth Rate (HEK-293T; 12 h, replicate number 1, timepoint 12 hours): 0 | Growth Rate (HEK-293T; 18 h, replicate number 1, timepoint 18 hours): 0 | Growth Rate (HEK-293T; 18 h, replicate number 2, timepoint 18 hours): 1 | Growth Rate (HEK-293T; 24 h, replicate number 1, timepoint 24 hours): 0 | Growth Rate (HEK-293T; 24 h, replicate number 2, timepoint 24 hours): 1 | Population Apoptotic (%) (U2OS; [1]): 35% | Population Fragmented Nuclei (%) (U2OS; [1]): 8% | Population Healthy Nuclei (%) (U2OS; [1]): 81% | Population Hoechst High Intensity Objects (%) (U2OS; [1]): 5% | Population Membrane Permeable-Phenotype (%) (U2OS; [1]): 7% | Population Mitochondria Different-Phenotype (%) (U2OS; [1]): 7% | Population Mitotic Cells (%) (U2OS; [1]): 64% | Population Normal (%) (U2OS; [1]): 94% | Population Pyknosed Nuclei (%) (U2OS; [1]): 9% | Population Tubulin-Different-Phenotype (%) (U2OS; [1]): 10% | Total Cell Count (U2OS; [1]): 182 | Population Apoptotic (%) (U2OS; [2]): 71% | Population Fragmented Nuclei (%) (U2OS; [2]): 4% | Population Healthy Nuclei (%) (U2OS; [2]): 78% | Population Hoechst High Intensity Objects (%) (U2OS; [2]): 12% | Population Membrane Permeable-Phenotype (%) (U2OS; [2]): 3% | Population Mitochondria Different-Phenotype (%) (U2OS; [2]): 9% | Population Mitotic Cells (%) (U2OS; [2]): 28% | Population Normal (%) (U2OS; [2]): 87% | Population Pyknosed Nuclei (%) (U2OS; [2]): 16% | Population Tubulin-Different-Phenotype (%) (U2OS; [2]): 9% | Total Cell Count (U2OS; [2]): 68 | Population Apoptotic (%) (U2OS; [3]): 53% | Population Fragmented Nuclei (%) (U2OS; [3]): 14% | Population Healthy Nuclei (%) (U2OS; [3]): 72% | Population Hoechst High Intensity Objects (%) (U2OS; [3]): 9% | Population Membrane Permeable-Phenotype (%) (U2OS; [3]): 22% | Population Mitochondria Different-Phenotype (%) (U2OS; [3]): 47% | Population Mitotic Cells (%) (U2OS; [3]): 46% | Population Normal (%) (U2OS; [3]): 90% | Population Pyknosed Nuclei (%) (U2OS; [3]): 13% | Population Tubulin-Different-Phenotype (%) (U2OS; [3]): 48% | Total Cell Count (U2OS; [3]): 155 | Population Apoptotic (%) (U2OS; [4]): 28% | Population Fragmented Nuclei (%) (U2OS; [4]): 8% | Population Healthy Nuclei (%) (U2OS; [4]): 81% | Population Hoechst High Intensity Objects (%) (U2OS; [4]): 8% | Population Membrane Permeable-Phenotype (%) (U2OS; [4]): 3% | Population Mitochondria Different-Phenotype (%) (U2OS; [4]): 37% | Population Mitotic Cells (%) (U2OS; [4]): 71% | Population Normal (%) (U2OS; [4]): 92% | Population Pyknosed Nuclei (%) (U2OS; [4]): 10% | Population Tubulin-Different-Phenotype (%) (U2OS; [4]): 35% | Total Cell Count (U2OS; [4]): 48 | Population Apoptotic (%) (U2OS; [5]): 37% | Population Fragmented Nuclei (%) (U2OS; [5]): 4% | Population Healthy Nuclei (%) (U2OS; [5]): 86% | Population Hoechst High Intensity Objects (%) (U2OS; [5]): 3% | Population Membrane Permeable-Phenotype (%) (U2OS; [5]): 6% | Population Mitochondria Different-Phenotype (%) (U2OS; [5]): 5% | Population Mitotic Cells (%) (U2OS; [5]): 62% | Population Normal (%) (U2OS; [5]): 96% | Population Pyknosed Nuclei (%) (U2OS; [5]): 8% | Population Tubulin-Different-Phenotype (%) (U2OS; [5]): 6% | Total Cell Count (U2OS; [5]): 230 | Population Apoptotic (%) (U2OS; [6]): 16% | Population Fragmented Nuclei (%) (U2OS; [6]): 3% | Population Healthy Nuclei (%) (U2OS; [6]): 84% | Population Hoechst High Intensity Objects (%) (U2OS; [6]): 11% | Population Membrane Permeable-Phenotype (%) (U2OS; [6]): 11% | Population Mitochondria Different-Phenotype (%) (U2OS; [6]): 11% | Population Mitotic Cells (%) (U2OS; [6]): 83% | Population Normal (%) (U2OS; [6]): 88% | Population Pyknosed Nuclei (%) (U2OS; [6]): 11% | Population Tubulin-Different-Phenotype (%) (U2OS; [6]): 20% | Total Cell Count (U2OS; [6]): 78 | Population Apoptotic (%) (U2OS; [7]): 53% | Population Fragmented Nuclei (%) (U2OS; [7]): 17% | Population Healthy Nuclei (%) (U2OS; [7]): 61% | Population Hoechst High Intensity Objects (%) (U2OS; [7]): 9% | Population Membrane Permeable-Phenotype (%) (U2OS; [7]): 43% | Population Mitochondria Different-Phenotype (%) (U2OS; [7]): 24% | Population Mitotic Cells (%) (U2OS; [7]): 46% | Population Normal (%) (U2OS; [7]): 90% | Population Pyknosed Nuclei (%) (U2OS; [7]): 21% | Population Tubulin-Different-Phenotype (%) (U2OS; [7]): 41% | Total Cell Count (U2OS; [7]): 189 | Population Apoptotic (%) (U2OS; [8]): 58% | Population Fragmented Nuclei (%) (U2OS; [8]): 5% | Population Healthy Nuclei (%) (U2OS; [8]): 78% | Population Hoechst High Intensity Objects (%) (U2OS; [8]): 8% | Population Membrane Permeable-Phenotype (%) (U2OS; [8]): 6% | Population Mitochondria Different-Phenotype (%) (U2OS; [8]): 31% | Population Mitotic Cells (%) (U2OS; [8]): 41% | Population Normal (%) (U2OS; [8]): 91% | Population Pyknosed Nuclei (%) (U2OS; [8]): 16% | Population Tubulin-Different-Phenotype (%) (U2OS; [8]): 25% | Total Cell Count (U2OS; [8]): 59 | Population Apoptotic (%) (U2OS; [9]): 53% | Population Fragmented Nuclei (%) (U2OS; [9]): 4% | Population Healthy Nuclei (%) (U2OS; [9]): 89% | Population Hoechst High Intensity Objects (%) (U2OS; [9]): 2% | Population Membrane Permeable-Phenotype (%) (U2OS; [9]): 5% | Population Mitochondria Different-Phenotype (%) (U2OS; [9]): 10% | Population Mitotic Cells (%) (U2OS; [9]): 46% | Population Normal (%) (U2OS; [9]): 97% | Population Tubulin-Different-Phenotype (%) (U2OS; [9]): 8% | Total Cell Count (U2OS; [9]): 304 | Population Apoptotic (%) (U2OS; [10]): 20% | Population Fragmented Nuclei (%) (U2OS; [10]): 1% | Population Healthy Nuclei (%) (U2OS; [10]): 93% | Population Hoechst High Intensity Objects (%) (U2OS; [10]): 8% | Population Membrane Permeable-Phenotype (%) (U2OS; [10]): 8% | Population Mitochondria Different-Phenotype (%) (U2OS; [10]): 12% | Population Mitotic Cells (%) (U2OS; [10]): 80% | Population Normal (%) (U2OS; [10]): 91% | Population Pyknosed Nuclei (%) (U2OS; [10]): 5% | Population Tubulin-Different-Phenotype (%) (U2OS; [10]): 19% | Total Cell Count (U2OS; [10]): 113 | Population Apoptotic (%) (U2OS; [11]): 72% | Population Fragmented Nuclei (%) (U2OS; [11]): 13% | Population Healthy Nuclei (%) (U2OS; [11]): 67% | Population Hoechst High Intensity Objects (%) (U2OS; [11]): 6% | Population Membrane Permeable-Phenotype (%) (U2OS; [11]): 42% | Population Mitochondria Different-Phenotype (%) (U2OS; [11]): 18% | Population Mitotic Cells (%) (U2OS; [11]): 27% | Population Normal (%) (U2OS; [11]): 93% | Population Pyknosed Nuclei (%) (U2OS; [11]): 19% | Population Tubulin-Different-Phenotype (%) (U2OS; [11]): 38% | Total Cell Count (U2OS; [11]): 260 | Population Apoptotic (%) (U2OS; [12]): 45% | Population Fragmented Nuclei (%) (U2OS; [12]): 4% | Population Healthy Nuclei (%) (U2OS; [12]): 85% | Population Hoechst High Intensity Objects (%) (U2OS; [12]): 3% | Population Membrane Permeable-Phenotype (%) (U2OS; [12]): 11% | Population Mitochondria Different-Phenotype (%) (U2OS; [12]): 14% | Population Mitotic Cells (%) (U2OS; [12]): 54% | Population Normal (%) (U2OS; [12]): 96% | Population Pyknosed Nuclei (%) (U2OS; [12]): 11% | Population Tubulin-Different-Phenotype (%) (U2OS; [12]): 22% | Total Cell Count (U2OS; [12]): 101

Source: ChEMBL document CHEMBL4689842, “EUbOPEN Chemogenomics Library wave 1” (2021)
